Source: ChEMBL document CHEMBL1914310, “Microbial transformations of diosgenin by the white-rot basidiomycete Coriolus versicolor” (2011)
Calls of active or inactive are those of the source. No cut-off for these calls is given here.

How the values were obtained:
HEK293 = assay: Inhibition of human NF-kappaB in HEK cells by luciferase reporter gene assay; format: cell-based
In short: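 HEK293 cells with a chromosomally integrated luciferase reporter under an NF-κB response element. Pathway activation induced by human tumor necrosis factor. After incubation, treated cells were lysed in reporter lysis buffer. Luciferase light output was read on a luminometer.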

U-87MG ATCC = assay: Cytotoxicity against human U87 cells after 48 hrs by XTT assay; format: functional, cell-based
In short: (§1)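 U87 glioma cells kept in ATCC-recommended medium with 10% FBS at 37 °C, 5% CO2. Seeded at 1000 cells/well, exposed to compounds for 48 h. XTT added, then plates held another 4 h at 37 °C. Viability read colorimetrically per the kit protocol; inhibition taken at 100 μM.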

[1] = Cytotoxicity against human U87 cells assessed as growth inhibition at 100 uM after 48 hrs by XTT assay; format: functional, U-87MG ATCC; conditions: U-87 MG, read-out: GI; in short: as §1

| Structure (SMILES) | inhibition (HEK293) | Activity (U-87MG ATCC) | inhibition of growth at 100 µM [1] |
| --- | --- | --- | --- |
| C[C@@H]1CC[C@@]2(OC1)O[C@H]1C[C@H]3[C@H]4[C@H]([C@H](O)C[C@]3(C)[C@H]1[C@@H]2CO)[C@@]1(C)CC[C@H](O)CC1=C[C@@H]4O | inactive |  |  |
| C[C@@H]1CC[C@@]2(OC1)O[C@H]1C[C@H]3[C@@H]4[C@@H](O)C=C5C[C@@H](O)CC[C@]5(C)[C@H]4CC[C@]3(C)[C@H]1[C@@H]2CO | inactive | inactive | 28.2% |
| C[C@@H]1CC[C@@]2(OC1)O[C@H]1[C@H](O)[C@H]3[C@@H]4[C@H](O)C=C5C[C@@H](O)CC[C@]5(C)[C@H]4CC[C@]3(C)[C@H]1[C@@H]2CO | inactive | inactive |  |
| C[C@@H]1CC[C@@]2(OC1)O[C@H]1C[C@H]3[C@@H]4CC[C@H]5C[C@@H](O)CC[C@]5(C)[C@H]4CC[C@]3(C)[C@H]1[C@@H]2C | inactive |  |  |
| C[C@@H]1CC[C@@]2(OC1)O[C@H]1C[C@H]3[C@@H]4[C@@H](O)C=C5C[C@@H](O)CC[C@]5(C)[C@H]4CC[C@]3(C)[C@H]1[C@@H]2C | inactive | inactive |  |
| CC(=O)O[C@H]1CC[C@@]2(C)C(=CC[C@H]3[C@@H]4C[C@@H]5O[C@]6(CC[C@@H](C)CO6)[C@@H](C)[C@@H]5[C@@]4(C)CC[C@@H]32)C1 | inactive | inactive |  |
| C[C@@H]1CC[C@@]2(OC1)O[C@H]1C[C@H]3[C@@H]4[C@@H](O)C=C5C[C@@H](O)CC[C@]5(C)[C@H]4C[C@@H](O)[C@]3(C)[C@H]1[C@@H]2C | inactive | inactive |  |
| C[C@@H]1CC[C@@]2(OC1)O[C@H]1C[C@H]3[C@@H]4[C@@H](O)C=C5C[C@@H](O)CC[C@]5(C)[C@H]4C[C@@H](O)[C@]3(C)[C@H]1[C@@H]2CO | inactive | inactive |  |
| C[C@@H]1CC[C@@]2(OC1)O[C@H]1C[C@H]3[C@@H]4CCC5=CC(=O)CC[C@]5(C)[C@H]4CC[C@]3(C)[C@H]1[C@@H]2C | inactive | inactive |  |
| C[C@@H]1CC[C@@]2(OC1)O[C@H]1C[C@H]3[C@@H]4CC=C5C[C@@H](O)CC[C@]5(C)[C@H]4CC[C@]3(C)[C@H]1[C@@H]2C | inactive |  |  |
| C[C@@H]1CC[C@@]2(OC1)O[C@H]1C[C@H]3[C@@H]4[C@H](O)C=C5C[C@@H](O)CC[C@]5(C)[C@H]4C[C@@H](O)[C@]3(C)[C@H]1[C@@H]2CO | inactive |  |  |
